Measurements: ChEMBL document CHEMBL2331168, “Anticonvulsant evaluation of aminoalkanol derivatives of 2- and 4-methylxanthone” (Bioorg Med Chem, 2013)
The source made the active and inactive calls.

Key:
Rattus norvegicus [1] = assay: Neurotoxicity in Sprague-Dawley rat assessed as minimal motor impairment at 30 mg/kg, po after 0.25 hrs by rotorod test; conditions: in vivo
Rattus norvegicus [2] = assay: Anticonvulsant activity in Sprague-Dawley rat assessed as protection against maximal electroshock-induced seizures at 30 mg/kg, po after 0.5 hrs; format: functional, organism-based; parameters: dose 30 mg/kg
Method in brief: (§1)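 Male Sprague-Dawley rats dosed orally at 30 mg/kg and tested at 0.25, 0.5, 1, 2 and 4 h. Seizures were induced by 60 Hz alternating current at 150 mA for 0.2 s through corneal electrodes, after a drop of 0.9% NaCl in each eye. Protection meant abolition of hindlimb tonic extension. Reported as protected/tested, usually 4 rats per time point.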

Mus musculus [3] = assay: Anticonvulsant activity in albino mouse assessed as protection against subcutaneous pentetrazole-induced seizures at 300 mg/kg, ip after 0.5 hrs; format: functional, organism-based; parameters: dose 300 mg/kg
Method in brief: (§2)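 Male albino mice (Carworth Farms No. 1) received compound ip in 0.5% methylcellulose, then pentetrazole 85 mg/kg sc in 0.9% NaCl at 0.5 or 4 h. Mice were watched for at least 30 min. Protection meant no threshold seizure, defined as a single clonic spasm lasting at least 5 s. Scored as protected/tested.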

Rattus norvegicus [4] = assay: Anticonvulsant activity in Sprague-Dawley rat assessed as protection against maximal electroshock-induced seizures at 30 mg/kg, po after 0.25 hrs; format: functional, organism-based; parameters: dose 30 mg/kg
Method in brief: as §1

Mus musculus [5] = assay: Anticonvulsant activity in albino mouse assessed as protection against maximal electroshock-induced seizures at 300 mg/kg, ip after 0.5 hrs; format: functional, organism-based; parameters: dose 300 mg/kg
Method in brief: (§3)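 Male albino mice (Carworth Farms No. 1) were given the compound ip as a suspension in 0.5% methylcellulose at 3–300 mg/kg. MES testing was at 0.5 and 4 h, sometimes also at 0.25 and 1 h. Current was 60 Hz, 50 mA, 0.2 s via corneal electrodes, with saline eye drops. Protection meant no hindlimb tonic extension, scored as protected/tested.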

Mus musculus [6] = assay: Anticonvulsant activity in albino mouse assessed as protection against maximal electroshock-induced seizures at 300 mg/kg, ip after 4 hrs; format: functional, organism-based; parameters: dose 300 mg/kg
Method in brief: as §3

Rattus norvegicus [7] = assay: Neurotoxicity in Sprague-Dawley rat assessed as minimal motor impairment at 30 mg/kg, po after 2 hrs by rotorod test; conditions: in vivo
Mus musculus [8] = assay: Neurotoxicity in albino mouse assessed as minimal motor impairment at 30 mg/kg, ip after 0.5 hrs by rotorod test; format: toxicity, organism-based; parameters: dose 30 mg/kg, route intraperitoneal; conditions: in vivo
Method in brief: (§4)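 Male albino mice (Carworth Farms No. 1) were dosed ip with suspensions in 0.5% methylcellulose and put on a 1 in. knurled rod rotating at 6 rpm at set times after dosing. Neurotoxicity meant failure to stay on the rod for at least 1 min in each of three trials. Scored as impaired/tested.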

Mus musculus [9] = assay: Anticonvulsant activity in albino mouse assessed as protection against maximal electroshock-induced seizures at 30 mg/kg, ip after 4 hrs; format: functional, organism-based; parameters: dose 30 mg/kg
Method in brief: as §3

Mus musculus [10] = assay: Neurotoxicity in albino mouse assessed as minimal motor impairment at 300 mg/kg, ip after 4 hrs by rotorod test; format: toxicity, organism-based; parameters: dose 300 mg/kg, route intraperitoneal; conditions: in vivo
Method in brief: as §4

Mus musculus [11] = assay: Neurotoxicity in albino mouse assessed as minimal motor impairment at 300 mg/kg, ip after 0.5 hrs by rotorod test; format: toxicity, organism-based; parameters: dose 300 mg/kg, route intraperitoneal; conditions: in vivo
Method in brief: as §4

Mus musculus [12] = assay: Anticonvulsant activity in albino mouse assessed as protection against maximal electroshock-induced seizures at 30 mg/kg, ip after 0.5 hrs; format: functional, organism-based; parameters: dose 30 mg/kg
Method in brief: as §3

Mus musculus [13] = assay: Anticonvulsant activity in albino mouse assessed as protection against subcutaneous pentetrazole-induced seizures at 300 mg/kg, ip after 4 hrs; format: functional, organism-based; parameters: dose 300 mg/kg
Method in brief: as §2

Mus musculus [14] = assay: Anticonvulsant activity in albino mouse assessed as protection against subcutaneous pentetrazole-induced seizures at 30 mg/kg, ip after 0.5 hrs; format: functional, organism-based; parameters: dose 30 mg/kg
Method in brief: as §2

Mus musculus [15] = assay: Neurotoxicity in albino mouse assessed as minimal motor impairment at 100 mg/kg, ip after 4 hrs by rotorod test; format: toxicity, organism-based; parameters: dose 100 mg/kg, route intraperitoneal; conditions: in vivo
Method in brief: as §4

Mus musculus [16] = assay: Anticonvulsant activity in albino mouse assessed as protection against subcutaneous pentetrazole-induced seizures at 30 mg/kg, ip after 4 hrs; format: functional, organism-based; parameters: dose 30 mg/kg
Method in brief: as §2

Mus musculus [17] = assay: Anticonvulsant activity in albino mouse assessed as protection against maximal electroshock-induced seizures at 100 mg/kg, ip after 0.5 hrs; format: functional, organism-based; parameters: dose 100 mg/kg
Method in brief: as §3

Rattus norvegicus [18] = assay: Neurotoxicity in Sprague-Dawley rat assessed as minimal motor impairment at 30 mg/kg, po after 4 hrs by rotorod test; conditions: in vivo
Mus musculus [19] = assay: Anticonvulsant activity in albino mouse assessed as protection against subcutaneous pentetrazole-induced seizures at 100 mg/kg, ip after 4 hrs; format: functional, organism-based; parameters: dose 100 mg/kg
Method in brief: as §2

Mus musculus [20] = assay: Neurotoxicity in albino mouse assessed as minimal motor impairment at 30 mg/kg, ip after 4 hrs by rotorod test; format: toxicity, organism-based; parameters: dose 30 mg/kg, route intraperitoneal; conditions: in vivo
Method in brief: as §4

Mus musculus [21] = assay: Anticonvulsant activity in albino mouse assessed as protection against subcutaneous pentetrazole-induced seizures at 100 mg/kg, ip after 0.5 hrs; format: functional, organism-based; parameters: dose 100 mg/kg
Method in brief: as §2

Rattus norvegicus [22] = assay: Neurotoxicity in Sprague-Dawley rat assessed as minimal motor impairment at 30 mg/kg, po after 1 hr by rotorod test; conditions: in vivo
Rattus norvegicus [23] = assay: Neurotoxicity in Sprague-Dawley rat assessed as minimal motor impairment at 30 mg/kg, po after 0.5 hrs by rotorod test; conditions: in vivo
Rattus norvegicus [24] = assay: Anticonvulsant activity in Sprague-Dawley rat assessed as protection against maximal electroshock-induced seizures at 30 mg/kg, po after 2 hrs; format: functional, organism-based; parameters: dose 30 mg/kg
Method in brief: as §1

Mus musculus [25] = assay: Neurotoxicity in albino mouse assessed as minimal motor impairment at 100 mg/kg, ip after 0.5 hrs by rotorod test; format: toxicity, organism-based; parameters: dose 100 mg/kg, route intraperitoneal; conditions: in vivo
Method in brief: as §4

Rattus norvegicus [26] = assay: Anticonvulsant activity in Sprague-Dawley rat assessed as protection against maximal electroshock-induced seizures at 30 mg/kg, po after 4 hrs; format: functional, organism-based; parameters: dose 30 mg/kg
Method in brief: as §1

Mus musculus [27] = assay: Anticonvulsant activity in albino mouse assessed as protection against maximal electroshock-induced seizures at 100 mg/kg, ip after 4 hrs; format: functional, organism-based; parameters: dose 100 mg/kg
Method in brief: as §3

SMILES | Activity (Rattus norvegicus [1]) | Activity (Mus musculus [3]) | Activity (Mus musculus [5]) | Activity (Mus musculus [6]) | Activity (Rattus norvegicus [7]) | Activity (Mus musculus [8]) | Activity (Mus musculus [9]) | Activity (Mus musculus [11]) | Activity (Mus musculus [12]) | Activity (Mus musculus [13]) | Activity (Mus musculus [14]) | Activity (Mus musculus [15]) | Activity (Mus musculus [16]) | Activity (Rattus norvegicus [18]) | Activity (Mus musculus [19]) | Activity (Mus musculus [20]) | Activity (Mus musculus [21]) | Activity (Rattus norvegicus [22]) | Activity (Rattus norvegicus [23]) | Activity (Mus musculus [25]) | also measured
CC(CO)NCc1ccc2oc3ccc(Cl)cc3c(=O)c2c1 (racemic) | Non-toxic | inactive | inactive | Active | Non-toxic | Non-toxic | inactive | Non-toxic | inactive | inactive | inactive | Non-toxic | inactive | Non-toxic | inactive | Non-toxic | inactive | Non-toxic | Non-toxic | Non-toxic | Activity (Rattus norvegicus [2]): inactive; Activity (Rattus norvegicus [4]): inactive; Activity (Mus musculus [10]): Non-toxic; Activity (Mus musculus [17]): inactive; Activity (Rattus norvegicus [24]): inactive
CC[C@@H](CO)NCc1cccc2c(=O)c3ccc(OC)cc3oc12 | Non-toxic | inactive | Active | Active | Non-toxic | – | inactive | Toxic | inactive | inactive | inactive | – | inactive | Non-toxic | inactive | Non-toxic | inactive | Non-toxic | Non-toxic | – | Activity (Rattus norvegicus [4]): inactive; Activity (Rattus norvegicus [26]): inactive
CC[C@H](CO)NCc1cccc2c(=O)c3ccc(OC)cc3oc12 | Non-toxic | inactive | Active | Active | Non-toxic | Non-toxic | inactive | Toxic | inactive | inactive | inactive | Non-toxic | inactive | Non-toxic | inactive | Non-toxic | inactive | Non-toxic | Non-toxic | Non-toxic | Activity (Mus musculus [27]): inactive; Activity (Rattus norvegicus [2]): inactive; Activity (Mus musculus [10]): Non-toxic
COc1ccc2c(=O)c3cccc(CNC(C)(C)CO)c3oc2c1 | Non-toxic | – | – | – | Non-toxic | Non-toxic | inactive | Toxic | inactive | – | inactive | Non-toxic | inactive | Non-toxic | inactive | Non-toxic | inactive | Non-toxic | Non-toxic | Toxic | Activity (Mus musculus [27]): inactive; Activity (Rattus norvegicus [4]): inactive; Activity (Mus musculus [17]): Active; Activity (Rattus norvegicus [24]): inactive
COc1ccc2c(=O)c3cccc(CNCC(C)O)c3oc2c1 (racemic) | – | – | – | – | – | Non-toxic | inactive | Toxic | inactive | – | inactive | – | inactive | – | inactive | Non-toxic | inactive | – | – | Toxic | Activity (Mus musculus [17]): Active
C[C@H](CO)NCc1ccc2oc3ccc(Cl)cc3c(=O)c2c1 | Non-toxic | inactive | Active | Active | Non-toxic | Non-toxic | inactive | – | inactive | inactive | inactive | Non-toxic | inactive | Non-toxic | inactive | Non-toxic | inactive | Non-toxic | Non-toxic | Non-toxic | Activity (Mus musculus [27]): inactive; Activity (Rattus norvegicus [2]): inactive; Activity (Mus musculus [10]): Non-toxic; Activity (Rattus norvegicus [24]): inactive
